# Experiments:
# [1] = target: T1, ASPACDRAFT_127619 (Aspergillus aculeatus, UniProt A0A1L9WG58); assay: Competitive ABP labeling by 8 against substrates, recombinant enzyme; type: binding, A. aculeatus
# T1 sequence (A0A1L9WG58 23-338): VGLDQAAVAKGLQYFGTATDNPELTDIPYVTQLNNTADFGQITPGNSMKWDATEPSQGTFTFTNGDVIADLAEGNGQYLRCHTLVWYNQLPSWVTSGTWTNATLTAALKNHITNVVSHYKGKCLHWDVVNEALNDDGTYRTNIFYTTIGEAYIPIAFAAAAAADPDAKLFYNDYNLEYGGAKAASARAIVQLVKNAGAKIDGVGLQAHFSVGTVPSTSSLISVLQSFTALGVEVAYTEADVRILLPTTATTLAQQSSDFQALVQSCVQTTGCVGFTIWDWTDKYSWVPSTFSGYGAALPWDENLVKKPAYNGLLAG
# How it was run: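 Labeling of recombinant GH10 xylanase used 100 nM xylobiose Cy5 ABP for 10 min at room temperature, with competing substrates (e.g. polysaccharides) added. Loss of in-gel fluorescence with competitor concentration gave IC50. Assays were also repeated at 20 min, 37 °C, 1 μM ABP. Three or four technical replicates.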
# [2] = target: T2, ∼130 kDa band (XlnD, β-xylosidase) (Aspergillus niger, UniProt O00089); assay: ABP labeling of secretomes and competition by inhibitors; type: binding, A. niger
# T2 sequence (O00089 27-804): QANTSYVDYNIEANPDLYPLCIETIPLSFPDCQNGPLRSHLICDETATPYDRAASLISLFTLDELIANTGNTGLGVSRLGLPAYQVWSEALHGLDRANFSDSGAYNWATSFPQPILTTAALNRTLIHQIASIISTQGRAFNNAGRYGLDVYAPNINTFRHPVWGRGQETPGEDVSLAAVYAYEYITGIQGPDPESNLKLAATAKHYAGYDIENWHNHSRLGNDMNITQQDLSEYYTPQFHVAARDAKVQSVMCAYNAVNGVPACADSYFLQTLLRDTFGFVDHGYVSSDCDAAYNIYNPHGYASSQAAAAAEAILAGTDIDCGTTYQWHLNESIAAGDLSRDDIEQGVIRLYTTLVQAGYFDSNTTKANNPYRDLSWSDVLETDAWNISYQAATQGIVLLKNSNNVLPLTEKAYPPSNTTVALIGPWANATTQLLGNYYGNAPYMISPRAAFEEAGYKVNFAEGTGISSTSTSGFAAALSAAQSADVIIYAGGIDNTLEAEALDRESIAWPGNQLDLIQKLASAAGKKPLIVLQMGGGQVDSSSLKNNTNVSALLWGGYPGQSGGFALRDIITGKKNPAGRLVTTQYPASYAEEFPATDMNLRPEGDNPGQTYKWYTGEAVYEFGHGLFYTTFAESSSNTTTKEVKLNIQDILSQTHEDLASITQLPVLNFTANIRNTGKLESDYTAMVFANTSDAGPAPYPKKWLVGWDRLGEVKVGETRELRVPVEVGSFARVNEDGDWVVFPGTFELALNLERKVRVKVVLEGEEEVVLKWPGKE
# How it was run: (§1)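 A. niger N402 was grown in minimal medium with 50 mM (0.75% w/v) xylose or 1% w/v beechwood xylan as sole carbon source. Secretomes were sampled at days 1–9, brought to pH 4.5 with phosphate/citrate buffer and labeled unconcentrated with Cy5 ABPs. In competition runs, secretome was preincubated with competitor (e.g. 100 μM aziridine) before ABP. Bands were read by SDS-PAGE fluorescence scan.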
# [3] = target: ∼30 kDa band (XlnC, β-xylanase) (Aspergillus niger, UniProt C5J411); assay: as above; type: binding, A. niger; settings: xylan-induced secretome preincubated with competitor, then ABP 8
# How it was run: as §1
smiles,measurement,setting,value
Cc1cc(=O)oc2cc(O[C@@H]3OC[C@@H](O[C@@H]4OC[C@@H](O)[C@H](O)[C@H]4O)[C@H](O)[C@H]3O)ccc12 [4MU-β-D-xylobioside],IC50,[1],204 µM
"OC[C@@H]1[C@@H](O)[C@H](O)[C@@H](O)[C@@H]2O[C@H]12 [Compound 22, cyclophellitol]",competition of ∼130 kDa band labeling by 8,"[2]; xylan-induced secretome preincubated with competitor, then ABP 8",No labeling inhibition
same,competition of ∼30 kDa band labeling by 8,[3],No labeling inhibition
"OC[C@@H]1[C@@H](O)[C@H](O)[C@@H](O)[C@@H]2N[C@H]12 [Compound 23, cyclophellitol aziridine]",competition of ∼130 kDa band labeling by 8,[2]; preincubation with 100 μM competitor,some loss of intensity

# Source: publication PMC6598175 (ACS Central Science, 2019)
